Data taken from ChEMBL document CHEMBL1811853, “Design and evaluation of 3-aminopyrazolopyridinone kinase inhibitors inspired by the natural product indirubin” (Bioorg Med Chem, 2011).

Experiments:
[1] = Aqueous solubility of the compound by HPLC analysis; assay type: physicochemical; details: water
Outline: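 Solubility determined by HPLC measurement of the concentration in saturated aqueous solutions of the compounds.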

[2] = target: Ribosomal protein S6 kinase alpha-5 (Homo sapiens) (UniProt O75582); test: Inhibition of MSK1 at 30 uM by microfluidic mobility shift assay
Outline: (§1)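 Single-concentration screen, singlicate, 30 uM final (diluted from 1 mM DMSO solutions), fluorescently tagged peptide substrate appropriate to each kinase, ATP at apparent Km for each protein. Phosphorylated and unphosphorylated peptides separated electrophoretically; conversion is the phosphorylated peak area over the sum of both peaks. No-inhibitor and no-ATP controls; H89 reference on each plate.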

[3] = target: T1, Tyrosine-protein kinase ABL1 (Homo sapiens, UniProt P00519); test: Inhibition of ABL by microfluidic mobility shift assay
Outline: (§2)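 IC50 determined in the mobility shift format: a fluorescently tagged peptide substrate appropriate to each kinase, ATP at its apparent Km for each protein, and electrophoretic separation of phospho and unphosphorylated peptide. Percent conversion is the ratio of the phosphopeptide peak area to the total peak area. Controls were no inhibitor and no ATP.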

[4] = target: RAC-alpha serine/threonine-protein kinase (Homo sapiens) (UniProt P31749); test: Inhibition of AKT1 at 30 uM by microfluidic mobility shift assay; outline: as §1
[5] = target: T2, Tyrosine-protein kinase Lyn (Homo sapiens, UniProt P07948); test: Inhibition of LYN by microfluidic mobility shift assay; outline: as §2
MCF7 = test: Growth inhibition of human MCF7 cells at 0.039 uM; assay type: functional; details: read-out: GI
[6] = target: T3, Proto-oncogene tyrosine-protein kinase Src (Homo sapiens, UniProt P12931); test: Inhibition of SRC at 30 uM by microfluidic mobility shift assay; outline: as §1
[7] = target: Ribosomal protein S6 kinase alpha-1 (Homo sapiens) (UniProt Q15418); test: Inhibition of RSK1 at 30 uM by microfluidic mobility shift assay; outline: as §1
[8] = target: MAP kinase-activated protein kinase 2 (Homo sapiens, UniProt P49137); test: Inhibition of MAPKAPK2 at 30 uM by microfluidic mobility shift assay; outline: as §1
[9] = target: T4, Mitogen-activated protein kinase 14 (Homo sapiens, UniProt Q16539); test: Inhibition of p38alpha by microfluidic mobility shift assay; outline: as §2
[10] = target: Mitogen-activated protein kinase 1 (Homo sapiens) (UniProt P28482); test: Inhibition of ERK2 at 30 uM by microfluidic mobility shift assay; outline: as §1
[11] = target: RAC-beta serine/threonine-protein kinase (Homo sapiens) (UniProt P31751); test: Inhibition of AKT2 at 30 uM by microfluidic mobility shift assay; outline: as §1
[12] = target: T5, Tyrosine-protein kinase Lck (Homo sapiens, UniProt P06239); test: Inhibition of LCK at 30 uM by microfluidic mobility shift assay; outline: as §1
[13] = target: T5, Tyrosine-protein kinase Lck; test: Inhibition of LCK by microfluidic mobility shift assay; outline: as §2
Target sequence in this assay (P06239 whole entry): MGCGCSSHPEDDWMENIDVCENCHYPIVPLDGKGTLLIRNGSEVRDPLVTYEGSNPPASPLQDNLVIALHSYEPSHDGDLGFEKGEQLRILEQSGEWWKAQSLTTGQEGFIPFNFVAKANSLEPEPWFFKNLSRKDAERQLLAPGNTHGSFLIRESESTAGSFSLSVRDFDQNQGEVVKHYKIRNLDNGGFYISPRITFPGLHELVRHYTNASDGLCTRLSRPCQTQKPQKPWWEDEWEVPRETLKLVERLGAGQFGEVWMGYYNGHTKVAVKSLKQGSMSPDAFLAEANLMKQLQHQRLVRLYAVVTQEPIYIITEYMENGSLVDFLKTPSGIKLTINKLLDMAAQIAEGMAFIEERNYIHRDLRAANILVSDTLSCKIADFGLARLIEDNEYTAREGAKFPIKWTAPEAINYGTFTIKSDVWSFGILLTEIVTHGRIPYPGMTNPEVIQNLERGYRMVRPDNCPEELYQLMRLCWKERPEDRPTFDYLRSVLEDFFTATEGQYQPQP

[14] = target: T4, Mitogen-activated protein kinase 14; test: Inhibition of p38alpha at 30 uM by microfluidic mobility shift assay; outline: as §1
[15] = Inhibition of PKA at 30 uM by microfluidic mobility shift assay; outline: as §1
[16] = target: T6, MAP kinase-activated protein kinase 5 (Homo sapiens) (UniProt Q8IW41); test: Inhibition of PRAK1 at 30 uM by microfluidic mobility shift assay; outline: as §1
T6 sequence (whole entry): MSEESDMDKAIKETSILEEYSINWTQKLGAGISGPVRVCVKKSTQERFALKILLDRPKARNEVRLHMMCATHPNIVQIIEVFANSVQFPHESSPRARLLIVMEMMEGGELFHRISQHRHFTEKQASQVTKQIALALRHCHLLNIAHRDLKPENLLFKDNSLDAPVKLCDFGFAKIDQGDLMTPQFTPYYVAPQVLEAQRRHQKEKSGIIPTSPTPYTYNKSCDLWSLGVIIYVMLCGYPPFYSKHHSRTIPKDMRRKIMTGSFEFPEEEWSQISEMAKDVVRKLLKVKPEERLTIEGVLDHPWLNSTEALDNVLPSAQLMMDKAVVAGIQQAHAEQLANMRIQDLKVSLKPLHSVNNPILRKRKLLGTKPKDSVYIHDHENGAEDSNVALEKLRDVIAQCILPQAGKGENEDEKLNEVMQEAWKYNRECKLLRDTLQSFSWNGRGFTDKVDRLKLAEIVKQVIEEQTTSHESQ

[17] = target: Insulin receptor (Homo sapiens) (UniProt P06213); test: Inhibition of INSR at 30 uM by microfluidic mobility shift assay; outline: as §1
[18] = target: T7, Serine/threonine-protein kinase D2 (Homo sapiens) (UniProt Q9BZL6); test: Inhibition of PKD2 at 30 uM by microfluidic mobility shift assay; outline: as §1
T7 sequence (whole entry): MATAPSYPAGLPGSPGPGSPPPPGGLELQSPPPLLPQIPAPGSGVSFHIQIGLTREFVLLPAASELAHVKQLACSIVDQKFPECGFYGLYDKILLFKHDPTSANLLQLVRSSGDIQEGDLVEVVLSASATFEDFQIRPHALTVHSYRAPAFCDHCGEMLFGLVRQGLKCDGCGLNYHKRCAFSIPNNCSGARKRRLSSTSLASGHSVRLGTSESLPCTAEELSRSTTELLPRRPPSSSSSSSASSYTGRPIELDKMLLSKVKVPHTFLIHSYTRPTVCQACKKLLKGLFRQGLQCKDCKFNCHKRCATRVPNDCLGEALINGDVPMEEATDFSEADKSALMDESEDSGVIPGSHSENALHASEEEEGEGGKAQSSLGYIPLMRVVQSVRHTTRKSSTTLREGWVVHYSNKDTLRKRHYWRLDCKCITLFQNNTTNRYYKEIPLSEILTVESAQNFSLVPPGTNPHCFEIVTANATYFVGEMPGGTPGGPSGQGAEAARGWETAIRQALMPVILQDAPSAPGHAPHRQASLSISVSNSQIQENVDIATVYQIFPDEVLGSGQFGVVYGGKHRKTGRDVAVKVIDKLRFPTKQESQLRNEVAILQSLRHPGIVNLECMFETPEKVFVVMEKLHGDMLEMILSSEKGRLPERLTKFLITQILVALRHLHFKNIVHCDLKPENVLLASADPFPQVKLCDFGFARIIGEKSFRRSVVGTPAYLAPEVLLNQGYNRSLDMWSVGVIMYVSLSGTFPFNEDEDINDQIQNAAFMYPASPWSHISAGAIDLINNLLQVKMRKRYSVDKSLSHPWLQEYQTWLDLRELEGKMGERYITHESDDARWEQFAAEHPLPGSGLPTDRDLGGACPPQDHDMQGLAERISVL

[19] = target: Serine/threonine-protein kinase Chk2 (Homo sapiens, UniProt O96017); test: Inhibition of CHK2 at 30 uM by microfluidic mobility shift assay; outline: as §1
[20] = target: T8, Aurora kinase A (Homo sapiens) (UniProt O14965); test: Inhibition of AurA at 30 uM by microfluidic mobility shift assay; outline: as §1
T8 sequence (whole entry): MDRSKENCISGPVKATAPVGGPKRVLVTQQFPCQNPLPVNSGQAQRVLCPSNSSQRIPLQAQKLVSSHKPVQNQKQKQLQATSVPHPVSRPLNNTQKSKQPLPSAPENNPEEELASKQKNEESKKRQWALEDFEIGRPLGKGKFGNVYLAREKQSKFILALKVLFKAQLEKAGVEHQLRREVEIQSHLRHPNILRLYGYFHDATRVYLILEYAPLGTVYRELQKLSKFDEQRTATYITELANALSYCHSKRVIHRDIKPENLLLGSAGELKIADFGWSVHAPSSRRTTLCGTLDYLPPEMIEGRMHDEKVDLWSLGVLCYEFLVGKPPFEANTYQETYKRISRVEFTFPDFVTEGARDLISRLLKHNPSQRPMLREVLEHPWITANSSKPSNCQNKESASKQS

[21] = target: T1, Tyrosine-protein kinase ABL1; test: Inhibition of ABL at 30 uM by microfluidic mobility shift assay; outline: as §1
[22] = target: Mitogen-activated protein kinase 3 (Homo sapiens) (UniProt P27361); test: Inhibition of ERK1 at 30 uM by microfluidic mobility shift assay; outline: as §1
[23] = target: T9, Tyrosine-protein kinase Fyn (Homo sapiens, UniProt P06241); test: Inhibition of FYN by microfluidic mobility shift assay; outline: as §2
[24] = target: T3, Proto-oncogene tyrosine-protein kinase Src; test: Inhibition of SRC by microfluidic mobility shift assay; outline: as §2
[25] = target: T2, Tyrosine-protein kinase Lyn; test: Inhibition of LYN at 30 uM by microfluidic mobility shift assay; outline: as §1
[26] = target: Glycogen synthase kinase-3 beta (Homo sapiens) (UniProt P49841); test: Inhibition of GSK3B at 30 uM by microfluidic mobility shift assay; outline: as §1
[27] = target: T9, Tyrosine-protein kinase Fyn; test: Inhibition of FYN at 30 uM by microfluidic mobility shift assay; outline: as §1
Target sequence in this assay (P06241 2-537 limits assumed): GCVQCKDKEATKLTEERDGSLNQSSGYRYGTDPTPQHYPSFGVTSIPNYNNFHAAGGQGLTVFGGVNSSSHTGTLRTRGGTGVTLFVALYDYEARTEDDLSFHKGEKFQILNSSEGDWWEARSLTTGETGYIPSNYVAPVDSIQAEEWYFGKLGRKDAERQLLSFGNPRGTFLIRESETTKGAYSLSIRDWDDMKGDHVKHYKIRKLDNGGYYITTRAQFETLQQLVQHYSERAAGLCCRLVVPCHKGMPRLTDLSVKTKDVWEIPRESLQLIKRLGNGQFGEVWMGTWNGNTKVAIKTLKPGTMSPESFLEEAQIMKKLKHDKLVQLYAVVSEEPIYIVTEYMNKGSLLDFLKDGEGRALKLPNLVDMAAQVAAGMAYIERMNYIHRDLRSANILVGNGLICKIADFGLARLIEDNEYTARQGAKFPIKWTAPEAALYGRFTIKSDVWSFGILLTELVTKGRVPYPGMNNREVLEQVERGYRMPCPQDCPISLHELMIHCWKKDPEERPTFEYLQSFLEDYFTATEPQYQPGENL

T3 sequence (P12931 2-536 limits assumed): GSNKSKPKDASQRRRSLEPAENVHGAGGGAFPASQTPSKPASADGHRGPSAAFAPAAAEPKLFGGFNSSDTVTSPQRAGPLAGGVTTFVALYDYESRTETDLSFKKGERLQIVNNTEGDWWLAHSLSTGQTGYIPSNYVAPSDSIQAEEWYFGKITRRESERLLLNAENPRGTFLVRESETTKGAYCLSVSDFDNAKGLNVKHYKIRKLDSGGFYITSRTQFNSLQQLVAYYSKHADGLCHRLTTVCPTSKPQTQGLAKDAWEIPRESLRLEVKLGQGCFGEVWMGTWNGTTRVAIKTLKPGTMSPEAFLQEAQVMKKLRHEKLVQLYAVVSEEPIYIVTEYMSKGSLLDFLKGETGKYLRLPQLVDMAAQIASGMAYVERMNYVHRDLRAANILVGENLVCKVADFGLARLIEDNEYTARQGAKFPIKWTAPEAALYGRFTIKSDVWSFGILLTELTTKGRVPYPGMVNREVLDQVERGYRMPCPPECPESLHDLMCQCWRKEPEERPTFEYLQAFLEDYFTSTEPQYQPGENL
T4 sequence (Q16539 whole entry): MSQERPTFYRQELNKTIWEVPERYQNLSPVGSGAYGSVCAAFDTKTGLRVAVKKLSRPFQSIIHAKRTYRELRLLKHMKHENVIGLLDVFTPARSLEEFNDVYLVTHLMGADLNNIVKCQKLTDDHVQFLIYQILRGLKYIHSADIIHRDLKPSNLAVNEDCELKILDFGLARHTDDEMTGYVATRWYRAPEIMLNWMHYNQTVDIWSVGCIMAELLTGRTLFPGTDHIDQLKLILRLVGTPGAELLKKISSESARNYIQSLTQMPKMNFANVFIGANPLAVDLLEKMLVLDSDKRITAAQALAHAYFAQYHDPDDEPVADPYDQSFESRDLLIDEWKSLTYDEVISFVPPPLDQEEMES
T1 sequence (P00519 whole entry): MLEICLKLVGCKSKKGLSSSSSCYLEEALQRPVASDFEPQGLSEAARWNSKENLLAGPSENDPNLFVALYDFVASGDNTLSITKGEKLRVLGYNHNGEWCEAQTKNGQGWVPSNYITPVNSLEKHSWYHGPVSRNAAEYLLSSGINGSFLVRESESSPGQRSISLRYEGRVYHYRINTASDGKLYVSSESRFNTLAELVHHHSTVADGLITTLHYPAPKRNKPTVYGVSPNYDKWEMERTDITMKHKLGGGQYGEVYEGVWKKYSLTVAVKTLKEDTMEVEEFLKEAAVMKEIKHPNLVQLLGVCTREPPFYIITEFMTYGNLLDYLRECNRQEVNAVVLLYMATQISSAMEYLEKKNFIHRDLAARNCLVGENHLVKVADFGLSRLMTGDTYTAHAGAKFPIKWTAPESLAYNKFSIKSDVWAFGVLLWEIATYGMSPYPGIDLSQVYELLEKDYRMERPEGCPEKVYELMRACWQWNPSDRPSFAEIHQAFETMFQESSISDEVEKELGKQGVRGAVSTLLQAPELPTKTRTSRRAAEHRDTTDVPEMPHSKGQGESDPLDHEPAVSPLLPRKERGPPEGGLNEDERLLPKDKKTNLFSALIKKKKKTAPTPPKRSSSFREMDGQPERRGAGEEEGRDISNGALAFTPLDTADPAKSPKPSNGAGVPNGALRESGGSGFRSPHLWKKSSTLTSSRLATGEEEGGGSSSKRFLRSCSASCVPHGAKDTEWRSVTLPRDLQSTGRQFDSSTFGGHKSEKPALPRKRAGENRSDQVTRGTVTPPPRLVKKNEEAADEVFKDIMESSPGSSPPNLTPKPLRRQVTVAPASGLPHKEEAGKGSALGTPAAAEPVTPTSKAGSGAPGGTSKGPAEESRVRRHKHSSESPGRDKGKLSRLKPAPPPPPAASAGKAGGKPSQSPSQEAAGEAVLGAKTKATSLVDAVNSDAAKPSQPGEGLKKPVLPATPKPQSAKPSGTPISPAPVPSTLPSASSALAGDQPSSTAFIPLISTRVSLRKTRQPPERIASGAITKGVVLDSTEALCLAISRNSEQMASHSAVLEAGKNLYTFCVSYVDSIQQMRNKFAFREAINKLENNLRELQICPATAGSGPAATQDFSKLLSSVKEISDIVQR
RAC-beta serine/threonine-protein kinase (Homo sapiens), sequence (P31751 whole entry): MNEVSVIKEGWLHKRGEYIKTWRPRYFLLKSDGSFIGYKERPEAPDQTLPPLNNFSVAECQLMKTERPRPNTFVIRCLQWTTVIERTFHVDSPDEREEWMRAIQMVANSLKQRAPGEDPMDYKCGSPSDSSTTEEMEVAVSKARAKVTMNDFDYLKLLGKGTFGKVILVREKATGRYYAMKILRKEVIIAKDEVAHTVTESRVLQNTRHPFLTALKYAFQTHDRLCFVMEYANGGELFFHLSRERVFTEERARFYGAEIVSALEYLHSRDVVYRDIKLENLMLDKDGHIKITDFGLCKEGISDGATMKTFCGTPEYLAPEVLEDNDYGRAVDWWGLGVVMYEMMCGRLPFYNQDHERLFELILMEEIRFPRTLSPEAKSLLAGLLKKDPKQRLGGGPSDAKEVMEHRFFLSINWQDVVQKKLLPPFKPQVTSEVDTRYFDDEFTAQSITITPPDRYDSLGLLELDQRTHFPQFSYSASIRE
Ribosomal protein S6 kinase alpha-1 (Homo sapiens), sequence (Q15418 whole entry): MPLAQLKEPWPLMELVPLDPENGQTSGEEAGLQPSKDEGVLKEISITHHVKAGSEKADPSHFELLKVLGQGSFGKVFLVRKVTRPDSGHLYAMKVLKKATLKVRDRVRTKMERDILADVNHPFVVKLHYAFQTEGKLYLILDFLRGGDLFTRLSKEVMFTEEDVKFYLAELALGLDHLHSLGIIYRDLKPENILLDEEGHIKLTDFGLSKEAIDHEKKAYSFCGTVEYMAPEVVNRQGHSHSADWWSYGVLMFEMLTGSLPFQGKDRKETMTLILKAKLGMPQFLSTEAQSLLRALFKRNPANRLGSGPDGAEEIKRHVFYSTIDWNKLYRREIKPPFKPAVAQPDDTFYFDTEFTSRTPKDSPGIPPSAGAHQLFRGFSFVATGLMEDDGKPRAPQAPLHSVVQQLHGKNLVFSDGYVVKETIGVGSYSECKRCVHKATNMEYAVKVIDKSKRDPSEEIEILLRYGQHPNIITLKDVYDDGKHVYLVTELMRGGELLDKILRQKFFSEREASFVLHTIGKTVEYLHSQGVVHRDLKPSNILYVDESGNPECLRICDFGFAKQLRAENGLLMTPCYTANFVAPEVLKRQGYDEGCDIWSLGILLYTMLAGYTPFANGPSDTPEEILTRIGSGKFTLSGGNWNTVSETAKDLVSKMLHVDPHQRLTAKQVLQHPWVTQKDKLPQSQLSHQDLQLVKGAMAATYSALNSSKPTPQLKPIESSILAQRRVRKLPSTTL
MAP kinase-activated protein kinase 2, sequence (P49137 whole entry, looked up): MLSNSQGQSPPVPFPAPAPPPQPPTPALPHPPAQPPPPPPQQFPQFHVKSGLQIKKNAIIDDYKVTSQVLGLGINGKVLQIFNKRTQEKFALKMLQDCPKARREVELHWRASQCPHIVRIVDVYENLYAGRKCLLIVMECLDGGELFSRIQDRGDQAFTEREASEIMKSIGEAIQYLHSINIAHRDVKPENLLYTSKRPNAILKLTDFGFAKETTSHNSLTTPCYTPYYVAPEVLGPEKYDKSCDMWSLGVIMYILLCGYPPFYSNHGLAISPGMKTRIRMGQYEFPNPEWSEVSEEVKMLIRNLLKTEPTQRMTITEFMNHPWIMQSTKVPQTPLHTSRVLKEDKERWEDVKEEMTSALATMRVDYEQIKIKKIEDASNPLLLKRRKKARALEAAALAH

Nc1c2c(=O)[nH]c(-c3ccccc3)cc2nn1-c1ccccc1
solubility [1]: < 1 µg/mL | inhibition [2]: 13% | IC50 [3]: 1.5 µM | inhibition [4]: -2% | IC50 [5]: 1.4 µM | inhibition of growth at 0.039 µM (MCF7): 35% | inhibition [6]: 98% | inhibition [7]: 38% | inhibition [8]: 2% | IC50 [9]: 8.7 µM | inhibition [10]: 12% | inhibition [11]: -1% | inhibition [12]: 90% | IC50 [13]: 4.8 µM | inhibition [14]: 79% | inhibition [15]: -10% | inhibition [16]: 22% | inhibition [17]: 2% | inhibition [18]: 23% | inhibition [19]: -8% | inhibition [20]: 61% | inhibition [21]: 96% | inhibition [22]: 20% | IC50 [23]: 1.3 µM | IC50 [24]: 0.87 µM | inhibition [25]: 96% | inhibition [26]: 29% | inhibition [27]: 96%
